Laboratory results as given in ChEMBL document CHEMBL5058577, “EUbOPEN Chemogenomics Library 2 (Multiplex)” (2022).

System: U2OS
Experiment: Multiplex assay against U2OS
Type: toxicity, cell-based
Settings: human
In short: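 Imaging took place on a CQ1 microscope at 37°C and 5% CO2 once compound had been added to live cells stained at seeding with Hoechst33342, BioTracker Green Microtubule Cytoskeleton Dye, MitoTracker Red and Annexin V Alexa Fluor 680. CellPathfinder machine-learning gating classed cells as Hoechst high-intensity objects or normal cells, classed normal cells as having healthy, pyknosed or fragmented nuclei, and classed pyknosed cells as mitotic or apoptotic. Tubulin, mitochondrial-mass and membrane-permeability phenotypes are per cents of the healthy-nucleus cells.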

[1] = 12 h, 1 µM, compound concentration 1 uM, replicate 1
[2] = 12 h, 1 µM, compound concentration 1 uM, replicate 2
[3] = 12 h, 10 µM, compound concentration 10 uM, replicate 1
[4] = 12 h, 10 µM, compound concentration 10 uM, replicate 2
[5] = 24 h, 1 µM, compound concentration 1 uM, replicate 1
[6] = 24 h, 1 µM, compound concentration 1 uM, replicate 2
[7] = 24 h, 10 µM, compound concentration 10 uM, replicate 1
[8] = 24 h, 10 µM, compound concentration 10 uM, replicate 2
[9] = 48 h, 1 µM, compound concentration 1 uM, replicate 1
[10] = 48 h, 1 µM, compound concentration 1 uM, replicate 2
[11] = 48 h, 10 µM, compound concentration 10 uM, replicate 1
[12] = 48 h, 10 µM, compound concentration 10 uM, replicate 2

`Cc1ccc(F)cc1C(=O)Nc1ccc(C(=O)N2Cc3cccn3Cc3ccccc32)c(Cl)c1` [LIXIVAPTAN] was tested. Which “Population Apoptotic (%)” value [1] did it give?
The value was 69%.

And the “Population Fragmented Nuclei (%)” value [1]?
The value was 32%.

What about the “Population Healthy Nuclei (%)” value [1] of the same compound?
The value was 55%.

And the “Population Hoechst High Intensity Objects (%)” value [1]?
The value was 3%.

What about the “Population Membrane Permeable-Phenotype (%)” value [1] of the same compound?
The value was 9%.

And the “Population Mitochondria Different-Phenotype (%)” value [1]?
The value was 9%.

And the “Population Mitotic Cells (%)” value [1]?
Its value is 30%.

What about the “Population Normal (%)” value [1] of the same compound?
The value was 96%.

And the “Population Pyknosed Nuclei (%)” value [1]?
Its value is 11%.

What about the “Population Tubulin-Different-Phenotype (%)” value [1] of the same compound?
Its value is 7%.

And the “Total Cell Count” value [1]?
Its value is 230.

And the “Population Apoptotic (%)” value [2]?
The value was 84%.

And the “Population Fragmented Nuclei (%)” value [2]?
Its value is 8%.

What about the “Population Healthy Nuclei (%)” value [2] of the same compound?
The value was 82%.

What about the “Population Membrane Permeable-Phenotype (%)” value [2] of the same compound?
The value was 14%.

What about the “Population Mitochondria Different-Phenotype (%)” value [2] of the same compound?
Its value is 10%.

And the “Population Mitotic Cells (%)” value [2]?
The value was 15%.

What about the “Population Pyknosed Nuclei (%)” value [2] of the same compound?
Its value is 8%.

What about the “Population Tubulin-Different-Phenotype (%)” value [2] of the same compound?
Its value is 11%.

And the “Total Cell Count” value [2]?
Its value is 150.

What about the “Population Apoptotic (%)” value [3] of the same compound?
Its value is 59%.

What about the “Population Fragmented Nuclei (%)” value [3] of the same compound?
The value was 34%.

And the “Population Healthy Nuclei (%)” value [3]?
The value was 49%.

And the “Population Hoechst High Intensity Objects (%)” value [3]?
Its value is 5%.

And the “Population Membrane Permeable-Phenotype (%)” value [3]?
Its value is 79%.

What about the “Population Mitochondria Different-Phenotype (%)” value [3] of the same compound?
Its value is 42%.

And the “Population Mitotic Cells (%)” value [3]?
The value was 40%.

What about the “Population Normal (%)” value [3] of the same compound?
The value was 94%.

And the “Population Pyknosed Nuclei (%)” value [3]?
The value was 16%.

And the “Population Tubulin-Different-Phenotype (%)” value [3]?
Its value is 85%.

And the “Total Cell Count” value [3]?
Its value is 203.

And the “Population Apoptotic (%)” value [4]?
Its value is 47%.

What about the “Population Fragmented Nuclei (%)” value [4] of the same compound?
The value was 13%.

What about the “Population Healthy Nuclei (%)” value [4] of the same compound?
The value was 69%.

What about the “Population Membrane Permeable-Phenotype (%)” value [4] of the same compound?
Its value is 63%.

And the “Population Mitochondria Different-Phenotype (%)” value [4]?
Its value is 55%.

And the “Population Mitotic Cells (%)” value [4]?
Its value is 52%.

And the “Population Tubulin-Different-Phenotype (%)” value [4]?
The value was 77%.

What about the “Total Cell Count” value [4] of the same compound?
The value was 119.

What about the “Population Apoptotic (%)” value [5] of the same compound?
Its value is 86%.

What about the “Population Fragmented Nuclei (%)” value [5] of the same compound?
The value was 26%.

What about the “Population Healthy Nuclei (%)” value [5] of the same compound?
Its value is 64%.

And the “Population Hoechst High Intensity Objects (%)” value [5]?
The value was 1%.

And the “Population Membrane Permeable-Phenotype (%)” value [5]?
The value was 9%.

And the “Population Mitochondria Different-Phenotype (%)” value [5]?
Its value is 9%.

What about the “Population Mitotic Cells (%)” value [5] of the same compound?
The value was 13%.

And the “Population Normal (%)” value [5]?
Its value is 98%.

What about the “Population Pyknosed Nuclei (%)” value [5] of the same compound?
Its value is 8%.

And the “Population Tubulin-Different-Phenotype (%)” value [5]?
Its value is 4%.

And the “Total Cell Count” value [5]?
Its value is 257.

What about the “Population Apoptotic (%)” value [6] of the same compound?
The value was 57%.

And the “Population Fragmented Nuclei (%)” value [6]?
The value was 14%.

What about the “Population Healthy Nuclei (%)” value [6] of the same compound?
The value was 81%.

What about the “Population Hoechst High Intensity Objects (%)” value [6] of the same compound?
The value was 4%.

What about the “Population Membrane Permeable-Phenotype (%)” value [6] of the same compound?
Its value is 11%.

What about the “Population Mitochondria Different-Phenotype (%)” value [6] of the same compound?
Its value is 13%.

What about the “Population Mitotic Cells (%)” value [6] of the same compound?
The value was 42%.

What about the “Population Normal (%)” value [6] of the same compound?
The value was 95%.

And the “Population Pyknosed Nuclei (%)” value [6]?
The value was 4%.

What about the “Population Tubulin-Different-Phenotype (%)” value [6] of the same compound?
The value was 7%.

What about the “Total Cell Count” value [6] of the same compound?
Its value is 171.

And the “Population Apoptotic (%)” value [7]?
The value was 59%.

And the “Population Fragmented Nuclei (%)” value [7]?
The value was 30%.

What about the “Population Healthy Nuclei (%)” value [7] of the same compound?
Its value is 50%.

And the “Population Hoechst High Intensity Objects (%)” value [7]?
The value was 4%.

And the “Population Membrane Permeable-Phenotype (%)” value [7]?
The value was 65%.

And the “Population Mitochondria Different-Phenotype (%)” value [7]?
Its value is 63%.

And the “Population Mitotic Cells (%)” value [7]?
The value was 40%.

What about the “Population Normal (%)” value [7] of the same compound?
Its value is 95%.

And the “Population Pyknosed Nuclei (%)” value [7]?
The value was 18%.

What about the “Population Tubulin-Different-Phenotype (%)” value [7] of the same compound?
Its value is 75%.

What about the “Total Cell Count” value [7] of the same compound?
The value was 207.

What about the “Population Apoptotic (%)” value [8] of the same compound?
Its value is 66%.

What about the “Population Fragmented Nuclei (%)” value [8] of the same compound?
The value was 14%.

And the “Population Healthy Nuclei (%)” value [8]?
Its value is 67%.

And the “Population Membrane Permeable-Phenotype (%)” value [8]?
Its value is 54%.

What about the “Population Mitochondria Different-Phenotype (%)” value [8] of the same compound?
Its value is 67%.

And the “Population Mitotic Cells (%)” value [8]?
Its value is 33%.

And the “Population Tubulin-Different-Phenotype (%)” value [8]?
Its value is 66%.

And the “Total Cell Count” value [8]?
The value was 119.

What about the “Population Apoptotic (%)” value [9] of the same compound?
The value was 87%.

And the “Population Fragmented Nuclei (%)” value [9]?
The value was 24%.

What about the “Population Healthy Nuclei (%)” value [9] of the same compound?
The value was 64%.

What about the “Population Hoechst High Intensity Objects (%)” value [9] of the same compound?
Its value is 1%.

What about the “Population Membrane Permeable-Phenotype (%)” value [9] of the same compound?
The value was 9%.

What about the “Population Mitochondria Different-Phenotype (%)” value [9] of the same compound?
Its value is 6%.

What about the “Population Mitotic Cells (%)” value [9] of the same compound?
Its value is 12%.

And the “Population Normal (%)” value [9]?
The value was 98%.

And the “Population Pyknosed Nuclei (%)” value [9]?
The value was 11%.

What about the “Population Tubulin-Different-Phenotype (%)” value [9] of the same compound?
The value was 5%.

And the “Total Cell Count” value [9]?
The value was 378.

What about the “Population Apoptotic (%)” value [10] of the same compound?
The value was 95%.

What about the “Population Fragmented Nuclei (%)” value [10] of the same compound?
The value was 10%.

And the “Population Healthy Nuclei (%)” value [10]?
Its value is 79%.

What about the “Population Hoechst High Intensity Objects (%)” value [10] of the same compound?
Its value is 3%.

And the “Population Membrane Permeable-Phenotype (%)” value [10]?
Its value is 13%.

And the “Population Mitochondria Different-Phenotype (%)” value [10]?
The value was 11%.

And the “Population Mitotic Cells (%)” value [10]?
The value was 5%.

What about the “Population Normal (%)” value [10] of the same compound?
Its value is 96%.

What about the “Population Pyknosed Nuclei (%)” value [10] of the same compound?
The value was 10%.

And the “Total Cell Count” value [10]?
The value was 206.

What about the “Population Apoptotic (%)” value [11] of the same compound?
The value was 75%.

And the “Population Fragmented Nuclei (%)” value [11]?
Its value is 32%.

What about the “Population Healthy Nuclei (%)” value [11] of the same compound?
The value was 37%.

What about the “Population Hoechst High Intensity Objects (%)” value [11] of the same compound?
Its value is 5%.

What about the “Population Membrane Permeable-Phenotype (%)” value [11] of the same compound?
The value was 49%.

And the “Population Mitochondria Different-Phenotype (%)” value [11]?
Its value is 40%.

What about the “Population Mitotic Cells (%)” value [11] of the same compound?
Its value is 25%.

What about the “Population Normal (%)” value [11] of the same compound?
Its value is 94%.

And the “Population Pyknosed Nuclei (%)” value [11]?
The value was 29%.

And the “Population Tubulin-Different-Phenotype (%)” value [11]?
The value was 44%.

And the “Total Cell Count” value [11]?
The value was 232.

And the “Population Apoptotic (%)” value [12]?
Its value is 92%.

What about the “Population Fragmented Nuclei (%)” value [12] of the same compound?
Its value is 18%.

And the “Population Healthy Nuclei (%)” value [12]?
Its value is 58%.

And the “Population Hoechst High Intensity Objects (%)” value [12]?
The value was 12%.

And the “Population Membrane Permeable-Phenotype (%)” value [12]?
Its value is 60%.

What about the “Population Mitochondria Different-Phenotype (%)” value [12] of the same compound?
The value was 52%.

And the “Population Mitotic Cells (%)” value [12]?
The value was 7%.

And the “Population Normal (%)” value [12]?
Its value is 87%.

And the “Population Pyknosed Nuclei (%)” value [12]?
Its value is 23%.

What about the “Population Tubulin-Different-Phenotype (%)” value [12] of the same compound?
The value was 57%.

And the “Total Cell Count” value [12]?
The value was 137.
